Assays:
H3K27ac on Hoxa9 = assay: ChIP, Hoxa9-associated H3 acetylation; format: cell-based, murine; conditions: marrow progenitors 15 days after transduction, NJL-transduced cells
Summary of the method: (§1)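 Mouse Lin- marrow cells were cytokine-stimulated, retrovirally transduced, selected with 1μg/mL puromycin and kept in SCF-only medium. ChIP used 1∼2 million cells for histone marks and 2∼3 million for other factors (p300 antibody 10μg). Equal nonspecific IgG served as antibody control and Chr8Int as negative locus. Triplicate SYBR qPCR gave % of input and fold over IgG.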

[1] = tested on: mice transplanted with transduced bone marrow progenitors; assay: Murine bone marrow transplantation leukemogenic assay; format: in vivo; conditions: 12 mice
Summary of the method: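 Lin- marrow from femur and tibia (balb/C or b/6) was prestimulated 2-3 days with SCF, 5ng/mL FLT3 ligand, IL3 and IL6. Cells were infected with MSCV retrovirus encoding 3xFLAG fusion or empty vector. 100,000 cells were injected via tail vein into sublethally irradiated syngeneic mice, 12 per group, and leukemia kinetics were followed.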

p300 on Hoxa9 = assay: ChIP, p300 recruitment on Hoxa9; format: cell-based, murine; conditions: 15 days after transduction; qualitative
Summary of the method: as §1

H3K4me3 or H3 = assay: CoIP in transiently transfected 293 cells; format: binding; conditions: qualitative
Summary of the method: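 Nuclei underwent limited micrococcal nuclease digestion to release mainly mononucleosomes, and insoluble material was removed by centrifugation. Supernatant was incubated with FLAG- or HA-agarose, or with magnetic beads coupled to anti-H3K4me3 or control antibodies. After extensive washing, precipitated proteins were analysed by immunoblot.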

[2] = tested on: Ezh2 or Suz12, H3K27me3 at Hox-A clusters; assay: ChIP, polycomb factors and H3K27me3 at Hox-A cluster; format: cell-based, murine; conditions: NJL-infected progenitors, qualitative
Summary of the method: as §1

[3] = tested on: WDR5, RBBP5, and MLL2 on Hoxa9; assay: ChIP, WDR5, RBBP5 and MLL2 on Hoxa9; format: cell-based, murine; conditions: marrow progenitors 15 days after transduction; qualitative
Summary of the method: as §1

B1: NJL: NUP98 amino acids 1-514 fused to amino acids 1489-1690 of JARID1A transcript variant 1 (protein)
chain: MFNKSFGTPFGGGTGGFGTTSTFGQNTGFGTTSGGAFGTSAFGSSNNTGGLFGNSQTKPGGLFGTSSFSQPATSTSTGFGFGTSTGTANTLFGTASTGTSLFSSQNNAFAQNKPTGFGNFGTSTSSGGLFGTTNTTSNPFGSTSGSLFGPSSFTAAPTGTTIKFNPPTGTDTMVKAGVSTNISTKHQCITAMKEYESKSLEELRLEDYQANRKGPQNQVGAGTTTGLFGSSPATSSATGLFSSSTTNSGFAYGQNKTAFGTSTTGFGTNPGGLFGQQNQQTTSLFSKPFGQATTTQNTGFSFGNTSTIGQPSTNTMGLFGVTQASQPGGLFGTATNTSTGTAFGTGTGLFGQTNTGFGAVGSTLFGNNKLTTFGSSTTSAPSFGTTSGGLFGNKPTLTLGTNTNTSNFGFGTNTSGNSIFGSKPAPGTLGTGLGAGFGTALGAGQASLFGNNQPKIGGPLGTGAFGAPGFNTTTATLGFGAPQAPVALTDPNASAAQQAVLQQHINSLTYSPFGMEEKPLKVKGKDSSEKKRKRKLEKVEQLFGEGKQKSKELKKMDKPRKKKLKLGADKSKELNKLAKKLAKEEERKKKKEKAAAAKVELVKESTEKKREKKVLDIPSKYDWSGAEESDDENAVCAAQNCQRPCKDKVDWVQCDGGCDEWFHQVCVGVSPEMAENEDYICINCAKKQGPVSPGPAPPPSFIMSYKLPMEDLKETS
modifications: left off: 3xFLAG, N-terminal, kept
elevation of H3K27ac on Hoxa9 (H3K27ac on Hoxa9): > 2,000 fold | average time to death of AML [1]: 69 days | p300 recruitment on Hoxa9 (p300 on Hoxa9): recruitment of p300 | association with H3K4me3 or H3 (H3K4me3 or H3): associated with H3K4me3 or H3 | restriction of polycomb factors (Ezh2 or Suz12) [2]: restricted within Hoxa11-a13 | WDR5, RBBP5, and MLL2 on Hoxa9 [3]: high levels
